From ChEMBL document CHEMBL4184131, “Cyclotheonellazoles A-C, Potent Protease Inhibitors from the Marine Sponge Theonella aff. swinhoei” (J Nat Prod, 2017)
In brackets after ≈: the same amount, converted by molar mass. Starred links: 1 amine or outer side, 2 acyl side, 3 side chain; linkers in the order of their positions; H or OH if unused. Positions of bridges follow the written chain, without caps; N, C: chain ends. Non-standard residues stand in square brackets, D forms with d. Residues, ends and D or L forms follow the SMILES beside them. *: point of attachment. X2 = O=C(/C=C/c1csc([C@H](Cc2ccc(O)cc2)N[*:1])n1)[*:2]; X1 = CC[C@H](C)[C@H](N[*:1])C(=O)C(=O)[*:2]; Benzoyl(4-OH) = O=C(c1ccc(O)cc1)*; Cya = N[C@@H](CS(=O)(=O)O)C(=O)O; Nva = CCC[C@H](N)C(=O)O; Abu = CC[C@H](N)C(=O)O; Dap = NC[C@H](N)C(=O)O

What was measured:
[1] = Inhibition of chymotrypsin (unknown origin) incubated for 30 mins using Suc-Gly-Gly-phenylalanine-p-nitroanilide substrate by spectrophotometry; parameters: species or system Homo sapiens
Outline: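 In Tris buffer (0.6 g Tris HCl/100 mL, pH 7.5), enzyme and Suc-Gly-Gly-Phe-p-nitroanilide substrate each dissolved in buffer at 1 mg/mL. Enzyme and sample preincubated 5 min at 37 °C, then substrate added. Absorbance at 405 nm read kinetically over 30 min. Samples from 1 mg/mL DMSO stock serially diluted; IC50 fitted by four-parameter logistic model.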

Plasmodium falciparum [2] = test: Antiplasmodial activity against Plasmodium falciparum assessed as inhibition of parasite growth incubated for 48 hrs by colorimetry based p-LDH assay; format: functional, organism-based
[3] = Inhibition of elastase (unknown origin) incubated for 20 mins using N-Suc-Ala-Ala-Ala-p-nitroanilide substrate by spectrophotometry; parameters: species or system Homo sapiens
Outline: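 Tris buffer (2.422 g Tris HCl/100 mL, pH 8.0). Enzyme stock 75 mg/mL and N-Suc-Ala-Ala-Ala-p-nitroanilide stock 0.9 mg/mL, both in buffer. Enzyme with sample preincubated 20 min at 30 °C before substrate addition. Absorbance at 405 nm followed kinetically over 20 min. Serial dilutions from 1 mg/mL DMSO stock; IC50 from four-parameter logistic fit.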

Plasmodium falciparum [4] = test: Antiplasmodial activity against Plasmodium falciparum; format: functional, organism-based

SMILES | IC50 [1] [nM] | IC50 (Plasmodium falciparum [2]) [µg/mL] | IC50 [3] [nM] | IC50 (Plasmodium falciparum [4]) [µg/mL]
CC[C@H](C)[C@@H]1NC(=O)[C@H](CC(C)C)NC(=O)[C@@H](NC(=O)[C@H](C)NC(=O)CNC(=O)c2ccc(O)cc2)CNC(=O)[C@H](CS(=O)(=O)[O-])NC(=O)/C=C/c2csc(n2)[C@H](Cc2ccc(O)cc2)NC(=O)C1=O.[Na+] ({Benzoyl(4-OH)}-GA[Dap]L[X1][X2][Cya]; lactam 3-C) | 2.8 | > 20 | 0.1 | 
CC[C@@H]1NC(=O)[C@@H](NC(=O)[C@H](C)NC(=O)CNC(=O)c2ccc(O)cc2)CNC(=O)[C@H](CS(=O)(=O)[O-])NC(=O)/C=C/c2csc(n2)[C@H](Cc2ccc(O)cc2)NC(=O)C(=O)[C@H]([C@@H](C)CC)NC1=O.[Na+] ({Benzoyl(4-OH)}-GA[Dap][Abu][X1][X2][Cya]; lactam 3-C) | 2.3 | > 20 | 0.099 | 
CCC[C@@H]1NC(=O)[C@@H](NC(=O)[C@H](C)NC(=O)CNC(=O)c2ccc(O)cc2)CNC(=O)[C@H](CS(=O)(=O)[O-])NC(=O)/C=C/c2csc(n2)[C@H](Cc2ccc(O)cc2)NC(=O)C(=O)[C@H]([C@@H](C)CC)NC1=O.[Na+] ({Benzoyl(4-OH)}-GA[Dap][Nva][X1][X2][Cya]; lactam 3-C) | 0.62 | > 20 | 0.034 | 
CO[C@H]1C[C@H](CC[C@H](C)[C@H](O)[C@H](C)[C@H]2OC(=O)/C=C/C(C)=C/C[C@H](O)C[C@@H]3C=CC[C@@H](C[C@H](OC)[C@@H](C)[C@@H](O)C[C@@H](O)[C@H](C)[C@@H]([C@@H](C)[C@@H](O)[C@@H](C)CC[C@H]4C[C@H](OC)C[C@H](C)O4)OC(=O)/C=C/C(C)=C/C[C@H](O)C[C@@H]4C=CC[C@@H](C[C@H](OC)[C@@H](C)[C@@H](O)C[C@@H](O)[C@@H]2C)O4)O3)O[C@@H](C)C1 [Swinholide A] |  |  |  | 4.75 (≈ 3.42 µM)
